From ChEMBL document CHEMBL4699424, “New chemical agents based on adamantane-monoterpene conjugates against orthopoxvirus infections” (RSC Med Chem, 2020)

Assays:
[1] = system: Cowpox virus; test: Antiviral activity against Cowpox virus Grishak infected in African green monkey Vero cells assessed as reduction in cell survival incubated for 4 days by neutral red dye based colorimetric analysis; assay type: functional, organism-based; settings: 96 h
[2] = Selectivity index, ratio of CC50 for African green monkey Vero cells to IC50 for Vaccinia virus Copenhagen infected in African green monkey Vero cells assessed as reduction in cell survival incubated for 4 days by neutral dye based colorimetric analysis; assay type: toxicity; settings: read-out: Ratio CC50/IC50
[3] = system: Ectromelia virus; test: Antiviral activity against Ectromelia virus K-1 infected in African green monkey Vero cells assessed as reduction in cell survival incubated for 4 days by neutral red dye based colorimetric analysis; assay type: functional; settings: K-1, Vero, 96 h
[4] = Cytotoxicity against African green monkey Vero cells assessed as […]; assay type: cell-based; settings: chlorocebus sabaeus
Summary of the method: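 Uninfected Vero monolayers in DMEM with 2% serum, given 8 three-fold compound dilutions starting at 1, 10 or 100 μg ml–1. Cell viability read by neutral red uptake: dye 1.5 h, washes, lysis, OD. CC50, the concentration causing 50% cell death, calculated from OD values.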

[5] = system: Vaccinia virus; test: Antiviral activity against Vaccinia virus Copenhagen infected in African green monkey Vero cells assessed as reduction in cell survival incubated for 4 days by neutral red dye based colorimetric analysis; assay type: functional, organism-based; settings: Orthopoxvirus vaccinia, 96 h
[6] = Selectivity index, ratio of CC50 for African green monkey Vero cells to IC50 for Cowpox virus Grishak infected in African green monkey Vero cells assessed as reduction in cell survival incubated for 4 days by neutral dye based colorimetric analysis; assay type: toxicity; settings: read-out: Ratio CC50/IC50
[7] = Selectivity index, ratio of CC50 for African green monkey Vero cells to IC50 for Ectromelia virus K-1 infected in African green monkey Vero cells assessed as reduction in cell survival incubated for 4 days by neutral dye based colorimetric analysis; assay type: toxicity; settings: read-out: Ratio CC50/IC50
[8] = system: Vaccinia virus; test: Antiviral activity against Vaccinia virus; assay type: functional, organism-based; settings: Orthopoxvirus vaccinia
[9] = system: Vaccinia virus; test: Antiviral activity against Vaccinia virus assessed as reduction in viral reproduction at 2 ug/ml after 3 hrs relative to control; assay type: functional, Orthopoxvirus vaccinia; design: scale not given: the % may be the effect or the level left; settings: dose 2 µg/ml
[10] = system: Vaccinia virus; test: Antiviral activity against Vaccinia virus assessed as reduction in viral reproduction at 2 ug/ml relative to control; assay type: functional, Orthopoxvirus vaccinia; design: scale not given: the % may be the effect or the level left; settings: dose 2 µg/ml

Structure (SMILES)	selectivity ratio at 96 h [2]	CC50 [4]	IC50 [5]	also measured
CC1(C)[C@H]2CC=C(CCNC(=O)C3C4CC5CC(C4)CC3C5)[C@@H]1C2 (some centres undefined)	85	372 µM	4.4 µM	IC50 [1]: 12.5 µM; IC50 [3]: 9.5 µM; selectivity ratio at 96 h [6]: 30; selectivity ratio at 96 h [7]: 39
O=C(NN1C(=O)C2C3C=CC(C4CC34)C2C1=O)c1ccc(C(F)(F)F)cc1 (centres undefined)	128000	1280 µM	0.01 µM	
CC(C)=CCC/C(C)=C/CNC(=O)C12CC3CC(CC(C3)C1)C2	3	18.9 µM	5.9 µM	
CC1CCN(CC(=O)N[C@@H]2C[C@H]3CC[C@]2(C)C3(C)C)CC1				IC50 [8]: 2.5 µM
CC1(C)[C@H]2CC[C@](C)(C2)[C@H]1NC(=O)C12CC3CC(CC(C3)C1)C2	22	317 µM	14.4 µM	
CC1(C)[C@@H]2CC[C@@]1(CS(=O)(=O)NC1C3CC4CC(C3)CC1C4)C(=O)C2 (some centres undefined)	160	95.8 µM	0.6 µM	
CC1(C)[C@H]2CC=C(C(=O)NC34CC5CC(CC(C5)C3)C4)[C@@H]1C2	11	7.9 µM	0.7 µM	
CC1(C)[C@H]2CC[C@]1(C)[C@H](OC(=O)CCN1CCOCC1)C2				IC50 [8]: 3.5 µM
O=C1Nc2ccccc2/C1=N\NC(=S)NC1C2CC3CC(C2)CC1C3 (centres undefined)				Activity [9]: 42%
CC(C)=CCC/C(C)=C\CNC(=O)C12CC3CC(CC(C3)C1)C2		12.9 µM		
CC1(C)[C@H]2CC=C(C(=O)NC3C4CC5CC(C4)CC3C5)[C@@H]1C2 (some centres undefined)	325	812 µM	2.5 µM	IC50 [1]: 7.2 µM; IC50 [3]: 1.7 µM; selectivity ratio at 96 h [6]: 113; selectivity ratio at 96 h [7]: 477
Nc1ccn(C[C@@H](CO)OCP(=O)(O)O)c(=O)n1 [CIDOFOVIR]	12			
CC1(C)[C@@H]2CC[C@@]1(CS(=O)(=O)NC13CC4CC(CC(C4)C1)C3)C(=O)C2	71	164 µM	2.3 µM	
CC(C)=CCC[C@H](C)CCNC(=O)C12CC3CC(CC(C3)C1)C2	5	18.1 µM	3.6 µM	
CC1(C)[C@@H]2CC[C@@]1(C)[C@H](NC(=O)C13CC4CC(CC(C4)C1)C3)C2	30	317 µM	10.6 µM	
O=C(NC12CC3CC(CC(C3)C1)C2)C(c1ccccc1)c1ccccc1				Activity [10]: 72%
C=C(C)[C@@H]1CC=C(CNC(=O)C23CC4CC(CC(C4)C2)C3)CC1	26	319 µM	12.3 µM	
CC1(C)[C@H]2CC=C(CNC(=O)C34CC5CC(CC(C5)C3)C4)[C@@H]1C2	1120	1910 µM	1.7 µM	IC50 [1]: 4.7 µM; IC50 [3]: 2.7 µM; selectivity ratio at 96 h [6]: 406; selectivity ratio at 96 h [7]: 707
CC1(C)[C@H]2CC=C(CCNC(=O)C34CC5CC(CC(C5)C3)C4)[C@@H]1C2	417	750 µM	1.8 µM	IC50 [1]: 4.1 µM; IC50 [3]: 1.6 µM; selectivity ratio at 96 h [6]: 183; selectivity ratio at 96 h [7]: 469
CC1=CC[C@H](CCNC(=O)C23CC4CC(CC(C4)C2)C3)C1(C)C	126	317 µM	2.5 µM	
CC1=CC[C@H](CCNC(=O)C2C3CC4CC(C3)CC2C4)C1(C)C (some centres undefined)	122	317 µM	2.6 µM	
CC(C)=CCCC(C)CC(=O)NC12CC3CC(CC(C3)C1)C2 (centres undefined)	12	37 µM	3.1 µM	
CC(C)CCCC(C)CCNC(=O)C1C2CC3CC(C2)CC1C3 (centres undefined)	5	13.7 µM	2.8 µM	
CC(C)CCCC(C)CCNC(=O)C12CC3CC(CC(C3)C1)C2 (centres undefined)		17.3 µM		
CC1(C)[C@H]2CC=C(CNC(=O)C3C4CC5CC(C4)CC3C5)[C@@H]1C2 (some centres undefined)	267	1230 µM	4.6 µM	IC50 [1]: 15 µM; IC50 [3]: 12.6 µM; selectivity ratio at 96 h [6]: 82; selectivity ratio at 96 h [7]: 97
CC(C)=CCCC(C)CC(=O)NC1C2CC3CC(C2)CC1C3 (centres undefined)	22	330 µM	14.8 µM	
